Laboratory results: ChEMBL document CHEMBL5661979, “Pharmacological inhibition of BMK1 suppresses tumor growth through promyelocytic leukemia protein” (Cancer Cell, 2010)

Tests used:
[1] = molecular target: RAC-alpha serine/threonine-protein kinase (Homo sapiens, UniProt P31749); assay: Inhibition of AKT1 in human HeLa cells lysate pre incubated for 15 mins followed by ATP acyl phosphate probe addition and measured after 10 mins by LC-MS/MS analysis; format: subcellular
Outline: (§1)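 HeLa cell lysates (5 mg/mL total protein) were preincubated with inhibitor at 0, 0.8, 2, 10 or 50 μM for 15 min. ATP or ADP acylphosphate probe was then added (5 μM final) for 10 min, and reactions were stopped with urea. Up to four fragment ions per kinase probe-peptide were quantified by targeted MS. % inhibition was taken relative to untreated lysate. Run in duplicate.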

[2] = molecular target: Serine/threonine-protein kinase 16 (Homo sapiens, UniProt O75716); assay: Inhibition of MPSK1 in human HeLa cells lysate pre incubated for 15 mins followed by ATP acyl phosphate probe addition and measured after 10 mins by LC-MS/MS analysis; format: subcellular
[3] = molecular target: Non-receptor tyrosine-protein kinase TNK1 (Homo sapiens, UniProt Q13470); assay: Inhibition of TNK1 in human HeLa cells lysate pre incubated for 15 mins followed by ADP acyl phosphate probe addition and measured after 10 mins by LC-MS/MS analysis; format: subcellular
[4] = molecular target: Calcium/calmodulin-dependent protein kinase type II subunit delta (Homo sapiens, UniProt Q13557); assay: Inhibition of CAMK2d in human HeLa cells lysate pre incubated for 15 mins followed by ADP acyl phosphate probe addition and measured after 10 mins by LC-MS/MS analysis; format: subcellular
Outline: (§2)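 KiNativ-type profiling in HeLa lysate (5 mg/mL total protein). Lysate preincubated 15 min with inhibitor at 50, 10, 2, 0.8 or 0 μM, then ATP or ADP acylphosphate probe added (5 μM final) for 10 min. Reaction stopped with urea and analysed by targeted MS, using up to four fragment ions per kinase peptide-probe conjugate. % inhibition calculated against untreated lysate. Duplicate reactions.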

[5] = molecular target: Cyclin-dependent kinase 12 (Homo sapiens, UniProt Q9NYV4); assay: Inhibition of CRK7 in human HeLa cells lysate pre incubated for 15 mins followed by ADP acyl phosphate probe addition and measured after 10 mins by LC-MS/MS analysis; format: subcellular
[6] = molecular target: Mitogen-activated protein kinase 3 (Homo sapiens, UniProt P27361); assay: Inhibition of ERK1 in human HeLa cells lysate pre incubated for 15 mins followed by ADP acyl phosphate probe addition and measured after 10 mins by LC-MS/MS analysis; format: subcellular
[7] = molecular target: Cyclin-dependent kinase 16 (Homo sapiens, UniProt Q00536); assay: Inhibition of PCTAIRE1 in human HeLa cells lysate pre incubated for 15 mins followed by ADP acyl phosphate probe addition and measured after 10 mins by LC-MS/MS analysis; format: subcellular
Activated CDC42 kinase 1 [8] = molecular target: T1, Activated CDC42 kinase 1 (Homo sapiens, UniProt Q07912); assay: Inhibition of ACK1 in human HeLa cells lysate at 50 uM pre incubated for 15 mins followed by ADP acyl phosphate probe addition and measured after 10 mins by LC-MS/MS analysis relative to control; format: subcellular; settings: time 25.0 min; outline: as §1
[9] = molecular target: Serine/threonine-protein kinase Chk2 (Homo sapiens, UniProt O96017); assay: Inhibition of CHK2 in human HeLa cells lysate at 50 uM pre incubated for 15 mins followed by ADP acyl phosphate probe addition and measured after 10 mins by LC-MS/MS analysis relative to control; format: subcellular; settings: time 25.0 min
[10] = molecular target: Serine/threonine-protein kinase 24 (Homo sapiens, UniProt Q9Y6E0); assay: Inhibition of MST3 in human HeLa cells lysate at 50 uM pre incubated for 15 mins followed by ADP acyl phosphate probe addition and measured after 10 mins by LC-MS/MS analysis relative to control; format: subcellular; settings: time 25.0 min
[11] = molecular target: Serine/threonine-protein kinase 38-like (Homo sapiens, UniProt Q9Y2H1); assay: Inhibition of NDR2 in human HeLa cells lysate at 10 uM pre incubated for 15 mins followed by ADP acyl phosphate probe addition and measured after 10 mins by LC-MS/MS analysis relative to control; format: subcellular; settings: time 25.0 min
Activated CDC42 kinase 1 [12] = molecular target: T1, Activated CDC42 kinase 1; assay: Inhibition of ACK1 in human HeLa cells lysate at 2 uM pre incubated for 15 mins followed by ADP acyl phosphate probe addition and measured after 10 mins by LC-MS/MS analysis relative to control; format: subcellular; settings: time 25.0 min; outline: as §1
[13] = molecular target: Mitogen-activated protein kinase 4 (Homo sapiens, UniProt P31152); assay: Inhibition of ERK4 in human HeLa cells lysate at 50 uM pre incubated for 15 mins followed by ATP acyl phosphate probe addition and measured after 10 mins by LC-MS/MS analysis relative to control; format: subcellular; settings: time 25.0 min
[14] = molecular target: Serine/threonine-protein kinase ATR (Homo sapiens, UniProt Q13535); assay: Inhibition of ATR in human HeLa cells lysate at 50 uM pre incubated for 15 mins followed by ATP acyl phosphate probe addition and measured after 10 mins by LC-MS/MS analysis relative to control; format: subcellular; settings: time 25.0 min; outline: as §2
[15] = molecular target: DNA-dependent protein kinase catalytic subunit (Homo sapiens, UniProt P78527); assay: Inhibition of PRKDC in human HeLa cells lysate at 50 uM pre incubated for 15 mins followed by ATP acyl phosphate probe addition and measured after 10 mins by LC-MS/MS analysis relative to control; format: subcellular; settings: time 25.0 min
[16] = molecular target: Cyclin-dependent kinase 10 (Homo sapiens, UniProt Q15131); assay: Inhibition of CDK10 in human HeLa cells lysate at 10 uM pre incubated for 15 mins followed by ATP acyl phosphate probe addition and measured after 10 mins by LC-MS/MS analysis relative to control; format: subcellular; settings: time 25.0 min
Outline: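 KiNativ profiling in HeLa lysate (5 mg/mL total protein). Lysate incubated 15 min with inhibitor at 50, 10, 2, 0.8 or 0 μM. ATP or ADP acylphosphate probe then added (5 μM final) and reacted 10 min. Reaction stopped with urea and analysed by targeted MS, using up to four fragment ions per kinase peptide-probe conjugate. % inhibition taken against untreated lysate. Run in duplicate.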

[17] = molecular target: Epidermal growth factor receptor (Homo sapiens, UniProt P00533); assay: Inhibition of EGFR in human HeLa cells lysate at 10 uM pre incubated for 15 mins followed by ATP acyl phosphate probe addition and measured after 10 mins by LC-MS/MS analysis relative to control; format: subcellular; settings: time 25.0 min
[18] = molecular target: Serine/threonine-protein kinase LATS1 (Homo sapiens) (UniProt O95835); assay: Inhibition of LATS1 in human HeLa cells lysate at 2 uM pre incubated for 15 mins followed by ATP acyl phosphate probe addition and measured after 10 mins by LC-MS/MS analysis relative to control; format: subcellular; settings: time 25.0 min
[19] = molecular target: Tyrosine-protein kinase JAK1 (Homo sapiens, UniProt P23458); assay: Inhibition of JAK1 domain 2 in human HeLa cells lysate at 2 uM pre incubated for 15 mins followed by ATP acyl phosphate probe addition and measured after 10 mins by LC-MS/MS analysis relative to control; format: subcellular; settings: time 25.0 min
[20] = Clearance in Sprague-Dawley rat at 1 mg/kg, iv measured up to 8 hrs by LC-MS/MS analysis; format: ADME, organism-based; settings: in vivo
Outline: (§3)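 Sprague-Dawley rats given one intravenous dose or one oral dose of 2 mg/kg. Plasma drug concentrations were followed over time, with samples taken out to 8 hr after dosing. PK parameters (clearance, volume of distribution, half-life, oral bioavailability, Cmax) were calculated from these concentration–time data.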

[21] = Cmax in Sprague-Dawley rat at 2 mg/kg, po measured up to 8 hrs by LC-MS/MS analysis; format: ADME, organism-based; settings: in vivo; outline: as §3
[22] = Plasma concentration in C57Bl/6 mouse at 50 mg/kg, ip administered for 1 day and measured 8 hr post last dose by LC-MS/MS analysis; format: ADME, organism-based

T1 sequence (Q07912 whole entry, looked up): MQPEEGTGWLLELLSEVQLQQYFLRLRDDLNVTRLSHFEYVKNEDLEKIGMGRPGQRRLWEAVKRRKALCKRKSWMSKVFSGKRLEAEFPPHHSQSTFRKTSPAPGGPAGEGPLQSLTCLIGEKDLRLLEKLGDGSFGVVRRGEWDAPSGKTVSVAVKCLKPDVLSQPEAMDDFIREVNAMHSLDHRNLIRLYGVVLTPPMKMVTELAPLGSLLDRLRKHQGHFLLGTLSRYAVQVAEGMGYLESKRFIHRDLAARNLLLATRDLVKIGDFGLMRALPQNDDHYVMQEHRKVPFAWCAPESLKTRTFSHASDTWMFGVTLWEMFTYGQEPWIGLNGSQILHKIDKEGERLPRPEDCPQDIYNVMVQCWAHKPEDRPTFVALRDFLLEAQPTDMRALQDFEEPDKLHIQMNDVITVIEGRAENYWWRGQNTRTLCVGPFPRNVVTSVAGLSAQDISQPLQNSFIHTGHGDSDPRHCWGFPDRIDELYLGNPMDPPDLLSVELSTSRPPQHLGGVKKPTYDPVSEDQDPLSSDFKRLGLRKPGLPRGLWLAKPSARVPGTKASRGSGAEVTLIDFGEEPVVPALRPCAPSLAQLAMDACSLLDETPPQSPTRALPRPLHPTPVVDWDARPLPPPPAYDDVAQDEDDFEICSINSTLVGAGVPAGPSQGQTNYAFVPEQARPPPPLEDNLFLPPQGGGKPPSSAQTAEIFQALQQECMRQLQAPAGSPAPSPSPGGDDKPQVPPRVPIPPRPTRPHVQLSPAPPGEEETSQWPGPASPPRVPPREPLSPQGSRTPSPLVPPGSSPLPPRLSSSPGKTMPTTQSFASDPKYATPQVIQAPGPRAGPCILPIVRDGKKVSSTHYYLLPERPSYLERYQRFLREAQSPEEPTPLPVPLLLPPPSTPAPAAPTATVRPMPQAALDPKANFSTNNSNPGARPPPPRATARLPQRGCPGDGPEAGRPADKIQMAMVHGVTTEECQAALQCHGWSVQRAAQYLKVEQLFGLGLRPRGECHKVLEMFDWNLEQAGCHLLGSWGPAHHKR
Epidermal growth factor receptor, sequence (P00533 whole entry): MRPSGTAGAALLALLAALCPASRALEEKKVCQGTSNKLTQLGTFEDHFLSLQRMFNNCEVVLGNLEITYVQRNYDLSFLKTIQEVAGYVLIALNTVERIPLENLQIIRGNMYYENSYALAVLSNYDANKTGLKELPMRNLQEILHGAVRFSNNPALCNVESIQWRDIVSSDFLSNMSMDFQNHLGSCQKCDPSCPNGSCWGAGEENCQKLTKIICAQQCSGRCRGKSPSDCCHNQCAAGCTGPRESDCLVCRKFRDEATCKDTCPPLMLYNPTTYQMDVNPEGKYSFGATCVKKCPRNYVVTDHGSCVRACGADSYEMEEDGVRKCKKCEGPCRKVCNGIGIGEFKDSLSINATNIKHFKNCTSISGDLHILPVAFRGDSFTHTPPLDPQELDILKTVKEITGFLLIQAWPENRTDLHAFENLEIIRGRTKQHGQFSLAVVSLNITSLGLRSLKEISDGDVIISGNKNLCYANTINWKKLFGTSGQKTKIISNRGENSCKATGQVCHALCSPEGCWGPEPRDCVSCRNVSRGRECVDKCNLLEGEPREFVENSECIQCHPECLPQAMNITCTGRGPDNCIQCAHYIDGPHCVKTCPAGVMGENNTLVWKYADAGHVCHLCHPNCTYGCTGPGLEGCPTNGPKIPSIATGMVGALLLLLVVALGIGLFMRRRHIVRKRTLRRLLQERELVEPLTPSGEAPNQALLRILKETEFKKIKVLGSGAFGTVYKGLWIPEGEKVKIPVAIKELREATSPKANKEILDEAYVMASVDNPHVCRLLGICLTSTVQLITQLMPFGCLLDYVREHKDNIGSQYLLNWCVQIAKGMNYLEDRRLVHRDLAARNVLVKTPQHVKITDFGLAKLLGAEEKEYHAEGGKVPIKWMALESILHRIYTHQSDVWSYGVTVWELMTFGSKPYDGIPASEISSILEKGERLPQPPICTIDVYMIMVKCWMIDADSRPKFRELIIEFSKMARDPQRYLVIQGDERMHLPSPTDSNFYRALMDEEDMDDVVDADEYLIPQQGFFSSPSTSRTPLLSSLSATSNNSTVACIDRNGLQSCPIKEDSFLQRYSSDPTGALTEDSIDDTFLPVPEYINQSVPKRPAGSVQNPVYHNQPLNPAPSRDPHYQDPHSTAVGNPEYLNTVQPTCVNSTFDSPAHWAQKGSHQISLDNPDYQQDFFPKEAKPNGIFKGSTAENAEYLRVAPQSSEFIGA
Serine/threonine-protein kinase LATS1 (Homo sapiens), sequence (O95835 whole entry, the tested form may be a part): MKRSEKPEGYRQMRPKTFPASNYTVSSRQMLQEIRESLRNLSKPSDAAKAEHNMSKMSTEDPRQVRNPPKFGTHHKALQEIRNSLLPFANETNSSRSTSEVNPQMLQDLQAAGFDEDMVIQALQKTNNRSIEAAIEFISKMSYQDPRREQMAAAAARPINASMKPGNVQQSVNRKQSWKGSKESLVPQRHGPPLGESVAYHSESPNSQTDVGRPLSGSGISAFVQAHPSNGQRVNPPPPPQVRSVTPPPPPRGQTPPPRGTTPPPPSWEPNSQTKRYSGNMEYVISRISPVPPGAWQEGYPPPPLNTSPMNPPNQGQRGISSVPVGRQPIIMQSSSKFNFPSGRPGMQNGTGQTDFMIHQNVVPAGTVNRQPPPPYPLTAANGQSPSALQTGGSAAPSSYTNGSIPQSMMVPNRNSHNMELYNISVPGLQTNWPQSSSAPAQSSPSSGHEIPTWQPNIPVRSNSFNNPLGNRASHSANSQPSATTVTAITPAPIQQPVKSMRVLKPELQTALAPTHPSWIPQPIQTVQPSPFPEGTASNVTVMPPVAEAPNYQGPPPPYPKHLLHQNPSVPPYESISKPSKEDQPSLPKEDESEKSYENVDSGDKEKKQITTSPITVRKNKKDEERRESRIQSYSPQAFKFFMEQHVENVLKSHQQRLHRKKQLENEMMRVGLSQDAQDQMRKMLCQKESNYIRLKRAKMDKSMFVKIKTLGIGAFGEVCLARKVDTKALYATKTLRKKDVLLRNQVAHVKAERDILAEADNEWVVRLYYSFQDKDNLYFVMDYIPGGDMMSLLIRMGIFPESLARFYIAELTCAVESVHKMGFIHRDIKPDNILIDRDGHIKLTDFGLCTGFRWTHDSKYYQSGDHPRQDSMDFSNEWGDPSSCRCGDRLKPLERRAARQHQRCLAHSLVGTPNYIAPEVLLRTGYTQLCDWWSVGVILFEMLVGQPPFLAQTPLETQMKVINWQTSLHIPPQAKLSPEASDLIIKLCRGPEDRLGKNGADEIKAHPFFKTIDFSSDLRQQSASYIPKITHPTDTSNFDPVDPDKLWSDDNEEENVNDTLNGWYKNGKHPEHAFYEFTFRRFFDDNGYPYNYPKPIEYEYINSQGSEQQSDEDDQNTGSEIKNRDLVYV
Calcium/calmodulin-dependent protein kinase type II subunit delta, sequence (Q13557 whole entry, the tested form may be a part): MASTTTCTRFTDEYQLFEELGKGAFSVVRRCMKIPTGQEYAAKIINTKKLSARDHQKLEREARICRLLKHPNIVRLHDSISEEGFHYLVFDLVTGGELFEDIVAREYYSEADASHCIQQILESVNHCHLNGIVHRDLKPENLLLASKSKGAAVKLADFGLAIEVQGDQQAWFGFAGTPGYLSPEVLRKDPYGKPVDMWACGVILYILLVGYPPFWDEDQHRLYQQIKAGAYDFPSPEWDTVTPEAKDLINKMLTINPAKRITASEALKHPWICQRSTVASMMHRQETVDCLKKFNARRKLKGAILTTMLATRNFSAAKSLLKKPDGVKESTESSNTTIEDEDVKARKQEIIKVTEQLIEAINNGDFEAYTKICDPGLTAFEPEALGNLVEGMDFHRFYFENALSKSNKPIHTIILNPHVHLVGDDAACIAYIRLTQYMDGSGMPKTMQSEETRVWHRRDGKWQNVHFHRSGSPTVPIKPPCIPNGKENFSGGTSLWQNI
Cyclin-dependent kinase 16, sequence (Q00536 whole entry): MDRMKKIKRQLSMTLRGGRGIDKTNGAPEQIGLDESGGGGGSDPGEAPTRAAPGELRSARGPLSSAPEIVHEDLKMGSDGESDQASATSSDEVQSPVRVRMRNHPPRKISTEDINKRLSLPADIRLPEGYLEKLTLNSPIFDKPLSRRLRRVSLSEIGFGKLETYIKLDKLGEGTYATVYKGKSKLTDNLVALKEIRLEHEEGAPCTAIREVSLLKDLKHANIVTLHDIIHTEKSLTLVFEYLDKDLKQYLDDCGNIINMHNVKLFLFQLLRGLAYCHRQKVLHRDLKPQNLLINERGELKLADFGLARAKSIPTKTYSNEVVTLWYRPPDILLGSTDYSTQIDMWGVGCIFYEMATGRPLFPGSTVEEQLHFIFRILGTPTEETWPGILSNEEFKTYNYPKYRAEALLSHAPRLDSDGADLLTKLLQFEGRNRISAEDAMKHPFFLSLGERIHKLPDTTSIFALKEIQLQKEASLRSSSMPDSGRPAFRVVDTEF
Non-receptor tyrosine-protein kinase TNK1, sequence (Q13470 whole entry): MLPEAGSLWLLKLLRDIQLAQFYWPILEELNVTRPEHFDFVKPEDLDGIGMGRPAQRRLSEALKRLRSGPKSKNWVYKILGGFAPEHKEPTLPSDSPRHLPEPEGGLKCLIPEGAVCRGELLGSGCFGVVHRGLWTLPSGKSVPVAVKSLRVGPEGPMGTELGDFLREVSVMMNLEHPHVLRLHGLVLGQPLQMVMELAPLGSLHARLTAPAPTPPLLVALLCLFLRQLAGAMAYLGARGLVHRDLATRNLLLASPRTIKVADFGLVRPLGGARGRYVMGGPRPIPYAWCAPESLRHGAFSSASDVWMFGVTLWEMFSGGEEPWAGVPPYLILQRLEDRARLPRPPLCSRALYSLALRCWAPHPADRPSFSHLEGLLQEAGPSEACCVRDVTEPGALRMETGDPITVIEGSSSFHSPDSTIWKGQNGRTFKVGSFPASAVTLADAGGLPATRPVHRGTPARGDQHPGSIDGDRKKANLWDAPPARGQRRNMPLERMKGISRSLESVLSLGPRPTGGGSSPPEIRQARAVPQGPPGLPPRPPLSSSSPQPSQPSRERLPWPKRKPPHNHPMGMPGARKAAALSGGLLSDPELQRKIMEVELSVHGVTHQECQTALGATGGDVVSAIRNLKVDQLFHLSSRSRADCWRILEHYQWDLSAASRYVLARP

CCOc1cc(N2CCC(O)CC2)ccc1Nc1ncc2c(n1)N(C)c1ccccc1C(=O)N2C
IC50 [1]: > 50 µM
IC50 [2]: > 50 µM
IC50 [3]: 10 µM
IC50 [4]: > 50 µM
IC50 [5]: > 50 µM
IC50 [6]: > 50 µM
IC50 [7]: > 50 µM
inhibition (Activated CDC42 kinase 1 [8]): 71.5%
inhibition [9]: -2.7%
inhibition [10]: -8.5%
inhibition [11]: 15.9%
inhibition (Activated CDC42 kinase 1 [12]): 24.4%
inhibition [13]: 28.7%
inhibition [14]: 13.9%
inhibition [15]: -3.7%
inhibition [16]: -3.2%
inhibition [17]: -5%
inhibition [18]: 5.7%
inhibition [19]: 9.7%
clearance [20]: 26 mL/min/kg
Cmax [21]: 0.522 µM
concentration at 24 h [22]: 10.2 µM
